Test system: MS2 coat protein
Assay: apparent Kd, MS2 coat protein; higher = weaker binding; RNA-MaP array; FMN 200 µM where present
Procedure, shortened: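 On Illumina sequencing-chip clusters, designs were transcribed by stalled E. coli RNA polymerase and titrated with SNAP-549-labelled MS2 coat protein (0.7 or 1.5 nM, doubling to 3 µM), without and then with constant ligand, in 100 mM Tris-HCl pH 7.5, 80 mM KCl, 4 mM MgCl2, BSA, DTT, yeast tRNA and Tween-20. Apparent Kd is the median of filtered per-cluster curve fits to green signal normalised to red-channel RNA signal and control-cluster median Fmax.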

[1] = designed as: ON switch for flavin mononucleotide, no ligand
[2] = ligand present: flavin mononucleotide, designed as: ON switch for flavin mononucleotide
[3] = designed as: OFF switch for flavin mononucleotide, no ligand
[4] = ligand present: flavin mononucleotide, designed as: OFF switch for flavin mononucleotide

Sequence	apparent Kd [1] [nM]	apparent Kd [2] [nM]	apparent Kd [3] [nM]	apparent Kd [4] [nM]
GCUACUUAUUUUAAGUAUGAUUUACUAGAAGGUAGAUACAUGAGGAUCACCCAUGUUUAGAGUUCUAAGGAUAUAGUUUGUAGC	7.81	7.57	–	–
AGCACGAAAGUGCAACGAUGUACGAGAAGGACAUGAGGAUCACCCAUGUAAGCAGUAACUGCAAUGUAGGAUAUCGUACAUCGA	–	–	8.41	12
AAAAGCUCAGGAUAUACGGUCUGUUGUUGAGAAAUAUCGAAACAUGAGGAUCACCCAUGUAGAAGGGAGCGAAA	–	–	223	599
UUGCUGCGGAAGUUCGGCUCUCGCGAGGAUAUACCUACAGGGCCACAUGAGGAUCACCCAUGUACGUAGAAGGCGCGACAGAAA	–	–	15.8	48
GGAUUACAUGAGGAUCACCCAUGUGAGGAUAUCGAUGUCCUCAGUAGAGUGCGGGACUCGAGAAGGCACUUGGA	–	–	70.1	95.9
GGUUAUUGCAAGGAUAUGCUUUUUUUUGAUAUUGCAGAAGGUGCAACAUGAGGAUCACCCAUGUUGGAGGGAUU	–	–	30.8	91.8
GGUCAUCAAGUCAGGAUAUCGUCUGGUCAAUCAGGCGAGAAGGGACAUGAGGAUCACCCAUGUCGACUCAUCAG	–	–	33.9	139
UGCUGACAAGGAUAUACUCGGGAUGCUAGUCGCGCAGUUGCACAUGAGGAUCACCCAUGUAGAAGGUGUCAGUA	–	–	169	210
CCUUCACAUGAGGAUCACCCAUGUCAGGAUAUCUCAGUGCAUCCACACGGACGCAUCAAGAGAAGGGACAAAAC	–	–	46.4	53.6
UAUAUAUAGUAAGGAUAUGUAACUAUUUUAUAAACAGAAGGUACUGACAUGAGGAUCACCCAUGUUUUAGUGUGGGCAUGUAGA	–	–	86.7	136
GGUCGUCAAGUCAGGAUAUCGUUUAGUCGAUGUAACGAGAAGGGACAUGAGGAUCACCCAUGUCGUCUCAUCAG	–	–	18.9	24.8
UAAGUUGAGGAGAAGGGAGCACAUGAGGAUCACCCAUGUGGUUCUUUGUGCUCAGGAUAUCCAUGGAGCUCCAACGCGUUCCCG	–	–	63.1	10.3
UCCCAGUAAGGAUAUCAGGCAAGUCUCCGGGAGCUUAGUCGUGAGAAGGUACAUGAGGAUCACCCAUGUGAUUG	–	–	58	211
GUAGCGCUUGACAUGAGGAUCACCCAUGUUAGAUUGUUAUGUCAGGAUAUAGUCUAGAAACUAGACUAGAAGGGAUAUGCUACU	251	39.8	–	–
UGUUGUUCAGGAUAUGGUGUGUUAUACAUGAGGAUCACCCAUGUGGGUCCUGAUUUGGCGUCAGAAGGGAAUGUUG	–	–	486	406
GGAAUGAGGCAGGAUAUGGGAGGGAGGACCGGACCAGAAGGGUUGACAUGAGGAUCACCCAUGUAGAGAUCCUC	–	–	1060	724
GAUCAAAACACUCCUUACACUACAUGAGGAUCACCCAUGUAGCAGGAUAUCGUUGCUCCUCGCUGCGAGAAGGGCUACGGGCGG	–	–	8.02	13.8
UGAUCAAAUGUCAGGAUAUGCUGUUGUAAUCAACAGCAGAAGGGACAUGAGGAUCACCCAUGUCUUGUCGAUUU	–	–	12.9	37.3
GUCAGCUCGUGAGGAUAUACAACACUGCUUCGGCAGCGUAUUAAGAUCACAUGAGGAUCACCCAUGUAGAAGGCACGAGCUGAU	–	–	11.7	206
UAAUCGUUGCAGAAGGUUAUUAUUAUAUCGUGUCACUUAACAUGAGGAUCACCCAUGUUUUUGAUGAAGGAUAUGCAACGGUAG	–	–	6.74	6.83
AAAUCUCAGAUAGGAUAUAUAGGAUAACUUAAGACCUAACAUGAGGAUCACCCAUGUGAUUAUUCGUAGAAGGAUCAUUGAACC	210	233	–	–
AAAAGAAUAAAAGGAUAUAGGAAAGGAAGUGUACUAGAAGGUUUGUUAACAUGAGGAUCACCCAUGUGCUCAGACACAGGGUGC	–	–	124	167
ACAUGAGGAUCACCCAUGUACAUGGGUUUAAUUGUGUGUUACUAGGAUAUGUAUUUGAAUUUACAACAGAAGGAGUAUUACUGU	–	–	621	179
UCUGCUCGAGGAUAUACAUGAGGAUCACCCAUGUAUCCCAGAAGCAUGGCCUCAGGAUGUAGAAGGCGACGCUA	–	–	14.1	18.5
CCACGUCCCAUUAACAUGAGGAUCACCCAUGUCAAAAGACAUGAGGAUAUGGUACCUAAUUGGUACCAGAAGGCAUGGACGUGG	691	114	–	–
ACAUUGUAUGUGAGGAUAUCGAUGGGAUGGGUUGUCGAGAAGGCACAUGAGGAUCACCCAUGUGGGAAACAGCA	–	–	39.5	170
UUACGUCCCGUUUACAUGAGGAUCACCCAUGUCGAAAGAGCGGAGGAUAUGCUACCUAGUUGGUAGCAGAAGGUUGCAACGUCG	17.7	28.3	–	–
CGCAAACAUGAGGAUCACCCAUGUCAAUGUGAUCAAGGAUAUGGGUUCCUAAACGGAACACCAGAAGGUGAGUAGA	85.2	23.8	–	–
